# Compound activity as filed in PubChem.
# Lipid droplet = modulators of hepatic lipid droplet formation; AML12 mouse hepatocytes, oleate lipid droplets, BODIPY imaging; inhibition, % at 6.5 µM; 240,000 compounds, 0.4% hits; AID 1656;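 active = lipid droplet intensity inhibited by at least 50%, with more than 500 cells counted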
#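 Test system: AML12 hepatocytes (mouse); reagent: oleate loading, 100 µM; dosing: one dose, 6.5 µM compound; incubation: overnight exposure; signal: fluorescence imaging, 20x objective, two fields per well; read-out basis: % inhibition of corrected integrated BODIPY droplet signal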
# HCV NS3 hel inh = HCV NS3 helicase inhibition. AID 1800. NS3 helicase DNA unwinding, Cy5 molecular beacon fluorescence. inhibition, % at 10.9 µM. 290,000 compounds, 0.56% hits;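 active = inhibition above the mean of all tested compounds plus 3 SD, set per campaign, cut at about 35% in these data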;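 also: 0% = DMSO wells and 100% = thioflavine S control wells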
#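 System: NS3 helicase fragment of HCV / Schedule: 1 h at 25 °C / Control set: DMSO alone as 0% and 110 µM thioflavine S as 100% / Reagent: Cy5/quencher beacon DNA duplex and ATP to start / Technique: Cy5 fluorescence / Replication: singlicate / Evaluation: % inhibition of end-to-start signal ratio versus controls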
# HSF1 activator = increases HSF-1 driven luciferase reporter signal. NIH3T3-HGL HSF-1 luciferase reporter, MG132, 8 h; 100% = twice DMSO control signal. activation, % at 9 µM. 300,000 compounds, 1.7% hits. AID 504408;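 active = mean replicate activation of at least 50% with a set share of replicates each reaching 50%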;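 also: 0% = median of the neutral control wells and 100% = twice that signal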
# HSP90 refold inh = inhibitors of HSP90 luciferase refolding in rabbit reticulocyte lysate; luciferase refolding luminescence, 3 h; inhibition, % at 5.6 µM; 290,000 compounds, 0.91% hits;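 active = inhibition above the screen-wide mean plus 3 SD, computed separately per campaign, cut at about 16% in these data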;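 also: 0% = DMSO wells and 100% = 60 µM geldanamycin wells; inhibitors lower the luminescence because luciferase stays unfolded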
# HSF1 inhib = HSF1 inhibition; activity change, negative = inhibition, % at 7.5 µM (by protocol); NIH3T3-HGL HSE-luciferase, MG132-induced, luminescence 8 h; active compounds read low; AID 2098; 300,000 compounds, 0.77% hits;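 active = more than half of replicate wells show activity change below -50%, luminescence cut by over half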;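 also: luciferase reports HSF-1 transcriptional activity via heat shock element; 0% = median of DMSO wells and -100% = zero luminescence signal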
# * hit, by the source's call; nt = no result shown. A selection: hits, their analogues and other compounds. The true share with any hit is near 3.8%.
SMILES,Lipid droplet,HCV NS3 hel inh,HSF1 activator,HSP90 refold inh,HSF1 inhib
Cc1ccc(NC(=O)C2CCC(CNC(=O)[C@@H]3Cc4ccccc4CN3)CC2)c(C)c1 (stereo partly drawn),-50,-6,6,-3,-3
O=C(CCC(=O)N1CCc2ccccc21)N1CCc2ccccc21,nt,-3,nt,-2,nt
COC(=O)CCC(C)N1CCC(Oc2ccc(C(=O)NCc3ccccn3)cc2)CC1 (stereo not drawn),-1,2,1,-3,1
CCOc1ccc(N2CC(C(=O)Nc3ccc4c(c3)OCCO4)CC2=O)cc1 (stereo not drawn),0,5,-67,6,-65*
Cc1ccc(NC(=O)CC(NCC2CCCO2)C(=O)O)cc1C (stereo not drawn),1,21,-9,6,-9
O=C(NCCN1CCOCC1)c1cc2ccccc2o1,0,5,61*,-1,25
COc1ccc(NC(=O)CN2C(=O)NC(c3ccccc3)(c3ccccc3)C2=O)cc1,-6,-19,-13,6,-3
O=C(Nc1ccc2c(c1)OCCO2)c1cccc(Cl)c1Cl,0,-2,26,3,23
CN1CC=C2C(C#N)=C(N)C(C#N)(C#N)C(c3cccc(Cl)c3Cl)C2C1 (stereo not drawn),-27,-12,113*,0,63
CC(C)(C)c1cc(C(c2cccnc2)N2CCN(CCO)CC2)cc(C(C)(C)C)c1O (stereo not drawn),12,-8,76*,-2,63
C=CCOCCN(CCOCC=C)C1=NS(=O)(=O)c2ccccc21,-6,-5,-94,-3,-92*
CCOC(=O)Cc1csc(NC(=O)c2ccc(Br)s2)n1,-2,-6,0,16*,0
O=C(O)CSc1nnnn1-c1ccc2c(c1)OCCO2,20,2,70*,5,23
CCOc1ccc(C(=O)C2CCN(CC(=O)Nc3ccccc3N3CCOCC3)CC2)cc1,-39,-6,-4,-5,14
CC(C)n1cc(CN2CCCC(CNS(=O)(=O)c3cccc4cccnc34)C2)cn1 (stereo not drawn),-1,12,-71,-4,-66*
COc1cc(/C=N/N2CCN(Cc3ccc(C)cc3)CC2)cc(OC)c1O,nt,-13,-4,-9,-1
Cc1ccc(-c2nc3ncccc3o2)cc1NC(=O)c1ccc([N+](=O)[O-])o1,0,-1,139*,2,91
N#CC(=C1CCCC1)c1nc(-c2cc3ccccc3oc2=O)cs1,nt,9,72*,-5,52
Cc1ccc(S(=O)(=O)c2ncccc2[N+](=O)[O-])cc1,nt,16,-97,14,-97*
Nc1nc2n[nH]nc2c(=O)[nH]1,nt,nt,-5,nt,-1
COc1ccc(C(=O)O/N=C(\N)c2ccccc2)cc1OC,18,1,56*,0,32
CC(=O)Nc1ccc2c(c1)OCCO2,nt,4,6,-1,-1
N#C/C(=C\C=C\c1ccccc1[N+](=O)[O-])C(=O)NCc1ccccc1,-45,5,94*,5,56
COC(=O)c1ccc2nc(Nc3nc4c(F)cc(F)cc4s3)sc2c1,-2,23,-90,77*,-88*
O=C(Nc1nc(-c2ccco2)cs1)c1ccccc1,nt,11,29,-5,13
SMILES,Lipid droplet,HCV NS3 hel inh,HSF1 activator,HSP90 refold inh,HSF1 inhib
O=C(CSc1ccccc1)N1CCc2ccccc21,-16,-2,59*,5,43
O=C1CCCC/C1=N\Nc1ccc(OCc2ccccc2)cc1,10,12,19,6,8
COc1ccc(NC(=O)NNC(=O)c2cc3occc3n2C)c(OC)c1,-3,3,133*,3,82
Cc1ccc(S(=O)(=O)NC(=O)COc2ccccc2C)c(C)c1,27,17,-6,-3,-4
CCOC(=O)c1cnn(-c2ccccc2)c1-n1cccc1,-1,5,-77,3,-74*
CCN(CC)S(=O)(=O)c1ccc(OC)c(NC(=O)c2cccs2)c1,16,-8,0,6,-1
COc1cc(/C=C/c2nc3ccccc3s2)cc(OC)c1O,10,13,32,5,0
Cc1cc(N)n(-c2ccc(C(=O)O)cc2)n1,5,10,-74,7,-67*
CCN1CCN(c2nc(N(C)c3ccccc3)nc(N)c2[N+](=O)[O-])CC1,10,7,3,-2,-3
CCOc1ccc(C(=O)NC2=NCCS2)cc1,-57,2,66*,0,28
CNC[C@H](Cc1ccccc1)NC[C@@H](Cc1cccc2ccccc12)NCCc1ccc(C)cc1,18,-88,-92,0,-91*
CC(C)(C)c1cc(C(=O)NCc2cc(F)cc3c2OCOC3)n(Cc2ccccc2)n1,-6,-10,56*,-1,42
CC12CCC(=O)N1C(C(=O)Nc1ccccc1F)CS2 (stereo not drawn),nt,nt,27,nt,4
CN1C(C(=O)Nc2ccc(OC(F)(F)F)cc2)=CC(c2cccs2)=NS1(=O)=O,8,-7,-80,-3,-74*
O=[N+]([O-])c1cccnc1NCCNc1ncc(C(F)(F)F)cc1Cl,nt,-3,85*,-5,62
COc1ccc(/C=N/Nc2nncn2N)cc1Br,2,15,78*,0,47
Cc1ccc(NC(=O)c2snc3ccc(Cl)cc23)cc1C,5,1,56*,-4,25
COc1cc(C(=O)Nc2ccc3c(c2)OCO3)ccc1-n1cnnn1,nt,2,4,2,-5
COc1ccccc1N(CC1CO1)S(=O)(=O)c1ccc(C)cc1 (stereo not drawn),14,-10,7,-1,-1
O=C(CCC(=O)Nc1ccccc1Cl)NN=C1CCCC1,22,3,nt,-4,nt
O=C(Cc1ccc([N+](=O)[O-])cc1)c1ccc(O)cc1O,12,0,3,-3,4
Cc1ccc(NC(=O)n2ncc3c(C)cccc32)cc1F,-5,-11,61*,1,31
Nc1cc(OC(=O)c2ccc(F)cc2)nn1S(=O)(=O)c1ccc(F)cc1,-6,-6,76*,3,38
Cc1cc(/C=C2\NC(=O)NC2=O)c(C)n1-c1cccnc1,18,-1,-7,-4,-3
Oc1ccc(-c2n[nH]c(=S)n2-c2ccc3c(c2)OCCO3)c(O)c1,4,13,-38,16*,-22
COc1cccc(Nc2ncc(C#N)c(N)n2)c1,-1,-1,26,-1,11
Cc1nnc(SCC(=O)Nc2ccc(O)cc2)c2ccccc12,1,-4,14,-3,8
O=C(Nc1cc(S(=O)(=O)N2CCCC2)ccc1OCC(F)(F)F)c1ccccc1F,-23,-8,-1,1,-5
